Laboratory results from publication PMC8463279 (Acta Pharmaceutica Sinica. B, 2021).
In brackets after ≈: the same amount, converted by molar mass. Read-outs that look alike come from different tables or passages of the source.

Legend:
[1] = target: T1, wildtype yeast bc1 complex (Saccharomyces cerevisiae, UniProt P00163); conditions: at 1 μmol/L; cited from earlier work
Cytotoxicity assay = assay type: cell-based, Human; conditions: human, HepG2 cells
Summary of the method: (§1)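 HepG2 cells in DMEM with 10% FBS and penicillin-streptomycin, seeded at 6,000/well and attached overnight at 37 °C, 5% CO₂. Test compound in DMSO diluted into medium and added; 24 h incubation. CCK-8 added for 2–4 h, then absorbance read at 450 nm. CC50 (reported as EC50) from nonlinear logistic regression. SI is CC50 over 3D7 EC50.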

[2] = tested on: 3D7 strain of P. falciparum; assay: Parasites growth inhibition assay; assay type: cell-based; conditions: Plasmodium falciparum
Summary of the method: (§2)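 P. falciparum grown in type O human red cells in RPMI 1640 with Albumax I, hypoxanthine, bicarbonate, 15 mmol/L HEPES and gentamycin, under 5% O₂/5% CO₂/90% N₂. Synchronised with alanine/HEPES or 5% sorbitol. Mid-ring parasites (0.5% parasitemia, 2% hematocrit) exposed to serially diluted test compound in triplicate for 72 h at 37 °C.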

[3] = target: T2, PF12 bc1 complex (PF11 changes plus Y279S) (Saccharomyces cerevisiae, UniProt P00163, C133V/C134L/F296L/H141Y/I299L/L275F/M295V/R283K/V135P/Y136W/Y279S); conditions: cited from earlier work
[4] = Measurement of solubility; assay type: physicochemical; conditions: thermodynamic from solid
Summary of the method: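 Solid added to solvent to supersaturation and shaken 24 h at room temperature, then centrifuged and filtered. Aqueous supernatants were quantified by reversed-phase HPLC against a standard curve prepared in methanol. For organic solvents, the dissolved solid was weighed after removing solvent under reduced pressure.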

HepG2 cells = assay: Cytotoxicity assay; assay type: cell-based, Human; conditions: CC50 / EC50 on 3D7
Summary of the method: as §1

[5] = tested on: P. falciparum strain CP286; assay: Parasites growth inhibition assay, strain CP286; assay type: cell-based; conditions: Plasmodium falciparum
Summary of the method: as §2

P. falciparum strain Dd2 = assay: Parasites growth inhibition assay, strain Dd2; assay type: cell-based; conditions: Plasmodium falciparum
Summary of the method: as §2

[6] = tested on: wildtype (WT) D10 parasites; assay: Parasites growth inhibition assay, wildtype D10 strain; assay type: cell-based; conditions: Plasmodium falciparum
Summary of the method: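 Wildtype D10 or yDHOD-transgenic D10 parasites were challenged with test compound with or without 50 nmol/L proguanil. Growth inhibition used SYBR Green I: mid-ring cultures at 0.5% parasitemia and 2% hematocrit, in triplicate, for 72 h at 37 °C under 5% O₂/5% CO₂. Plates were freeze-thawed and lysed with SYBR Green I buffer, and fluorescence read at 485/538 nm. EC50 by nonlinear regression.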

P. falciparum strain 803 = assay: Parasites growth inhibition assay, strain 803; assay type: cell-based; conditions: Plasmodium falciparum
Summary of the method: as §2

[7] = tested on: P. falciparum strain Fab9; assay: Parasites growth inhibition assay, strain Fab9; assay type: cell-based; conditions: Plasmodium falciparum
Summary of the method: as §2

P. falciparum strain GB4 = assay: Parasites growth inhibition assay, strain GB4; assay type: cell-based; conditions: Plasmodium falciparum
Summary of the method: as §2

P. falciparum strain C2A = assay: Parasites growth inhibition assay, strain C2A; assay type: cell-based; conditions: Plasmodium falciparum
Summary of the method: as §2

[8] = tested on: P. falciparum strain PC26; assay: Parasites growth inhibition assay, strain PC26; assay type: cell-based; conditions: Plasmodium falciparum
Summary of the method: as §2

[9] = target: T1, wildtype yeast bc1 complex; assay: Decylubiquinol-cytochrome c reductase activity, wildtype yeast bc1; assay type: biochemical; conditions: at 10 μmol/L, data not shown
Summary of the method: (§3)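 Yeast cytochrome b mutants carry P. falciparum-like substitutions and are otherwise isogenic. Mitochondria from mid-log YPGal cultures were made via zymolyase protoplasts, osmotic shock and differential centrifugation; bc1 content came from dithionite-reduced spectra. Assay at room temperature: 20 µmol/L cytochrome c in 10 mmol/L potassium phosphate pH 7, 0.01% lauryl-maltoside, 1 mmol/L KCN. bc1 was 6 nmol/L (wildtype) or 20 nmol/L (mutants), started with 40 µmol/L decylubiquinol.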

[10] = tested on: Plasmodium yoelii-infected mouse models; assay: In vivo efficacy study on P. yoelii-infected mice; conditions: once a day for 4 days
Summary of the method: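 Female BALB/c mice (25 g, 6–8 weeks), specific pathogen-free, five per group. Infected intraperitoneally with about 1×10⁶ P. yoelii-infected red cells on Day 0, then randomised. Test compound in aqueous 5% DMSO / 18% PEGylated castor oil given intraperitoneally once daily for 4 days from Day 1. Chloroquine and DMSO groups included. Parasitemia by Giemsa-stained smear microscopy; survival followed, with CO₂ euthanasia at distress. Mean ± SD, n = 5.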

[11] = tested on: various P. falciparum strains; assay: Parasites growth inhibition on the panel of various P. falciparum strains; assay type: cell-based, Plasmodium falciparum; conditions: all strains of Table 2
Summary of the method: as §2

[12] = target: PF11 bc1 complex with P. falciparum-like modifications in the Qo-site (Saccharomyces cerevisiae, UniProt P00163, C133V/C134L/F296L/H141Y/I299L/L275F/M295V/R283K/V135P/Y136W); assay: Decylubiquinol-cytochrome c reductase activity, yeast bc1 mutant PF11; assay type: biochemical
Summary of the method: as §3

[13] = target: T2, PF12 bc1 complex (PF11 changes plus Y279S); assay: Decylubiquinol-cytochrome c reductase activity, yeast bc1 mutant PF12; assay type: biochemical
[14] = target: PFQi4 bc1 complex with P. falciparum-like modifications in the Qi-site (Saccharomyces cerevisiae, UniProt P00163, A191L/F225L/I17L/I195F/I226L/L198I/L40F/M221F/Q22C/S20Y/S34F/V41F/Y16H); assay: Decylubiquinol-cytochrome c reductase activity, yeast bc1 mutant PFQi4; assay type: biochemical
Summary of the method: as §3

Pfbc1 = target: T3, Pfbc1 (Plasmodium falciparum, UniProt Q02768); assay: Decylubiquinol-cytochrome c reductase activity of Pfbc1; assay type: biochemical, P. falciparum
T3 sequence (Q02768 1-376): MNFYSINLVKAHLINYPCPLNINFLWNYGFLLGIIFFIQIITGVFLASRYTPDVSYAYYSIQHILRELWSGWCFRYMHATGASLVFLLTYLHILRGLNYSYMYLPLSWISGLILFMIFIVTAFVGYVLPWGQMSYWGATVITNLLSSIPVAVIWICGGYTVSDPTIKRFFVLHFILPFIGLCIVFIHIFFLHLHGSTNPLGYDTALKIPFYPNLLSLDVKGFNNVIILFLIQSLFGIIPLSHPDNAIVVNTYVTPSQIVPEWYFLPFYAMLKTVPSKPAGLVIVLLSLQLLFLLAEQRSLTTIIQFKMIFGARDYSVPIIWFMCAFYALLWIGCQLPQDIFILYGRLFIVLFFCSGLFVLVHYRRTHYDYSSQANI

PfNDH2 = target: T4, PfNDH2 (Plasmodium falciparum, UniProt Q8I302); assay: Enzymatic activity assay of PfNDH2; assay type: biochemical, P. falciparum
T4 sequence (Q8I302 1-533): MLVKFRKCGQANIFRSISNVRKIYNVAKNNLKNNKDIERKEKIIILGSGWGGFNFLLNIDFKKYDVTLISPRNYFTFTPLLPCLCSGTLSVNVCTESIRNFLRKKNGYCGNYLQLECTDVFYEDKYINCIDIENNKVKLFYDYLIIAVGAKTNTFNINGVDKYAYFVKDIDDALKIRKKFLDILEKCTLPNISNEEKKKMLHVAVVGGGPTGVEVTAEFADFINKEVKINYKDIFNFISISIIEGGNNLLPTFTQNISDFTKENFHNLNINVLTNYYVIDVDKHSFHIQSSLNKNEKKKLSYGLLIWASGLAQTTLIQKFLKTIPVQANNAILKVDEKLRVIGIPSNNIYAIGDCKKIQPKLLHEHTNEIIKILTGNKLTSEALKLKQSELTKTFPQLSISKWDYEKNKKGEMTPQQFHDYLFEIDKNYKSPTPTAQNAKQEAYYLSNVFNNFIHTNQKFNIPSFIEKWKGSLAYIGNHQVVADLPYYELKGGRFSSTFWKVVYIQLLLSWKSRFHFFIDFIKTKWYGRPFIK
Summary of the method: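 Reaction started with enzyme; NADH decrease followed continuously at 340 nm (ε 6220 L/(mol·cm)); IC50 by nonlinear regression. Kinetics varied UQ₁ (5–100 µmol/L) or NADH (10–600 µmol/L) at several inhibitor concentrations; Lineweaver–Burk analysis.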

[15] = 0.01 mol/L HCl, pH 2, simulated gastric fluid
[16] = dichloromethane, organic solvent or mixture
[17] = methanol, organic solvent or mixture

Compound	CC50 at 24 h (Cytotoxicity assay)	EC50 [2]	solubility at 24 h [4, 15]	solubility at 24 h [4, 16]	solubility at 24 h [4, 17]	solubility at 24 h ([4]; water)	SI (selectivity index) (HepG2 cells)	EC50 [5]	EC50 (P. falciparum strain Dd2)	EC50 [6]	EC50 (P. falciparum strain 803)	EC50 [7]	EC50 (P. falciparum strain GB4)	EC50 (P. falciparum strain C2A)	EC50 [8]	also measured
O=C1C(O)=C([C@H]2CC[C@H](c3ccc(Cl)cc3)CC2)C(=O)c2ccccc21 [Atovaquone, atovaquone, reference compound]	> 10000 nM	0.45 nM	0.0006 mM (≈ 0.22 µg/mL)	29 mM (≈ 10600 µg/mL)	29 mM (≈ 10600 µg/mL)	0.0007 mM (≈ 0.257 µg/mL)	–	–	–	–	–	–	–	–	–	Inhibition of wildtype yeast bc1 complex [1]: fully inhibited; Increase of mid-point inhibitory concentration PF12 compared to PF11 [3]: > 100 fold
Cc1c(-c2ccc(Cc3ccc(OC(F)(F)F)cc3)c(CN(C)C)c2)[nH]c2cccc(F)c2c1=O [Compound 24]	> 10000 nM	2.09 nM	0.496 mM (≈ 240 µg/mL)	19 mM (≈ 9210 µg/mL)	110 mM (≈ 53300 µg/mL)	0.04 mM (≈ 19.4 µg/mL)	>4785	4.56 nM	2.05 nM	3.23 nM	9.3 nM	6.01 nM	1.02 nM	1.44 nM	3.17 nM	–
Cc1c(-c2ccc(Cc3ccc(OC(F)(F)F)cc3)c(CN3CCCC3)c2)[nH]c2cccc(F)c2c1=O [Compound 25]	> 10000 nM	2.89 nM	0.45 mM (≈ 230 µg/mL)	30 mM (≈ 15300 µg/mL)	37 mM (≈ 18900 µg/mL)	0.0163 mM (≈ 8.32 µg/mL)	>3460	4.81 nM	2.18 nM	2.32 nM	9.81 nM	5.33 nM	1.41 nM	7.01 nM	3.3 nM	–
CCCCCN(C)Cc1cc(-c2[nH]c3cccc(F)c3c(=O)c2C)ccc1Cc1ccc(OC(F)(F)F)cc1 [Compound 30]	> 10000 nM	0.61 nM	0.337 mM (≈ 182 µg/mL)	370 mM (≈ 200000 µg/mL)	34 mM (≈ 18400 µg/mL)	0.0064 mM (≈ 3.46 µg/mL)	>16,393	–	–	–	–	–	–	–	–	–
CCCCCCCN(C)Cc1cc(-c2[nH]c3cccc(F)c3c(=O)c2C)ccc1Cc1ccc(OC(F)(F)F)cc1 [Compound 31]	> 10000 nM	0.3 nM	0.0194 mM (≈ 11 µg/mL)	420 mM (≈ 239000 µg/mL)	32 mM (≈ 18200 µg/mL)	0.002 mM (≈ 1.14 µg/mL)	>33,333	–	–	–	–	–	–	–	–	–
CCCN(C)Cc1cc(-c2[nH]c3cccc(F)c3c(=O)c2C)ccc1Cc1ccc(OC(F)(F)F)cc1 [RYL-581]	> 10000 nM	0.056 nM	0.428 mM (≈ 219 µg/mL)	64 mM (≈ 32800 µg/mL)	37 mM (≈ 19000 µg/mL)	0.0136 mM (≈ 6.97 µg/mL)	>178,571	–	0.44 nM	0.7 nM	0.96 nM	0.27 nM	0.23 nM	0.29 nM	0.31 nM	Inhibition of wildtype yeast bc1 complex [9]: only slight inhibition; Day by which parasites were completely cleared ([10]; 3 mg/kg/d intraperitoneal): ≤ 22 days; Final survival rate ([10]; 3 mg/kg/d intraperitoneal, 5 mice): 80%; Day by which all mice were cured ([10]; 10 mg/kg/d intraperitoneal): ≤ 16 days; Survival rate ([10]; 10 mg/kg/d intraperitoneal, 5 mice): 100%; EC50 values on various strains, in words [11]: sub-nanomolar; IC50 [12]: ~300 nM; IC50 [13]: ~1000 nM; Increase of mid-point inhibitory concentration PF12 compared to PF11 [13]: three-fold; IC50 [14]: ~10000 nM; Resistance of PFQi4 bc1 complex compared to wild type [14]: increased reactivity; IC50 (Pfbc1): 0.51 nM; Potency on PfNDH2 decreased as compared to RYL-552 (PfNDH2): 11 fold; IC50 (PfNDH2; IC50 PfNDH2, 200 μmol/L NADH, 100 μmol/L UQ1): 42.2 nM; Type of inhibition of PfNDH2 (Lineweaver–Burk) (PfNDH2; substrates Q (UQ1) and NADH varied): non-competitive
